Measured values reported in ChEMBL document CHEMBL4406806, “Design, Synthesis, and Characterization of Ogerin-Based Positive Allosteric Modulators for G Protein-Coupled Receptor 68 (GPR68)” (J Med Chem, 2019).
Active and inactive are the calls of the source. No cut-off for these calls is given here.

Experiments:
[1] = target: G-protein coupled receptor 68 (Homo sapiens) (UniProt Q15743); test: Positive allosteric modulation of human GPR68 expressed in HEK293T cells co-expressing Gs assessed as stimulation of proton-mediated cAMP production by measuring allosteric affinity cooperativity in HBSS buffer containing pH 6.8 to 8.2 HEPES/pH 8.3 to 8.6 TAPS measured after 20 to 30 mins in presence of PDE inhibitor Ro 20-1724 by luciferase-glo reporter gene assay; type: functional, cell-based
Procedure, shortened: (§1)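 Transient co-transfection of HEK293T with receptor and GloSensor plasmids using PEI, overnight, then replated in DMEM + 1% dFBS for 6–24 h. Luciferin 3.5 mM loaded for 1 h at 37 °C in HBSS/20 mM TAPS, pH 8.40. Proton series: Ca/Mg-free HBSS with MES (pH 5.60–6.70), HEPES (6.80–8.20) or TAPS (8.30–8.60), plus 10 μM Ro 20-1724. BSA 1 mg/mL added where solubility required. Luminescence read at 20–30 min. At least six 16-point proton curves across modulator concentrations, quadruplicate, ≥3 independent assays.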

[2] = target: G-protein coupled receptor 68 (Homo sapiens) (UniProt Q15743); test: Positive allosteric modulation of human GPR68 expressed in HEK293T cells co-expressing Gs assessed as stimulation of proton-mediated cAMP production by measuring efficacy cooperativity in HBSS buffer containing pH 6.8 to 8.2 HEPES/pH 8.3 to 8.6 TAPS measured after 20 to 30 mins in presence of PDE inhibitor Ro 20-1724 by luciferase-glo reporter gene assay; type: functional, cell-based; procedure, shortened: as §1
[3] = target: G-protein coupled receptor 68 (Homo sapiens) (UniProt Q15743); test: Positive allosteric modulation of human GPR68 expressed in HEK293T cells co-expressing Gs assessed as stimulation of proton-mediated cAMP production by measuring allosteric binding affinity in HBSS buffer containing pH 6.8 to 8.2 HEPES/pH 8.3 to 8.6 TAPS measured after 20 to 30 mins in presence of PDE inhibitor Ro 20-1724 by luciferase-glo reporter gene assay; type: functional, cell-based; procedure, shortened: as §1
[4] = target: G-protein coupled receptor 68 (Homo sapiens) (UniProt Q15743); test: Positive allosteric modulation of human GPR68 expressed in HEK293T cells co-expressing Gs assessed as stimulation of proton-mediated cAMP production by measuring allosteric index in HBSS buffer containing pH 6.8 to 8.2 HEPES/pH 8.3 to 8.6 TAPS measured after 20 to 30 mins in presence of PDE inhibitor Ro 20-1724 by luciferase-glo reporter gene assay; type: functional, cell-based; procedure, shortened: as §1
[5] = target: G-prodeshotein coupled receptor 4 (Homo sapiens) (UniProt P46093); test: Positive allosteric modulation of human GPR4 expressed in HEK293T cells co-expressing Gs assessed as stimulation of proton-mediated cAMP production at higher concentration in HBSS buffer containing pH 6.8 to 8.2 HEPES/pH 8.3 to 8.6 TAPS measured after 20 to 30 mins in presence of PDE inhibitor Ro 20-1724 by luciferase-glo reporter gene assay; type: functional, cell-based; procedure, shortened: as §1
[6] = target: G-protein coupled receptor 65 (Homo sapiens) (UniProt Q8IYL9); test: Positive allosteric modulation of human GPR65 expressed in HEK293T cells co-expressing Gs assessed as stimulation of proton-mediated cAMP production at higher concentration in HBSS buffer containing pH 6.8 to 8.2 HEPES/pH 8.3 to 8.6 TAPS measured after 20 to 30 mins in presence of PDE inhibitor Ro 20-1724 by luciferase-glo reporter gene assay; type: functional, cell-based; procedure, shortened: as §1
[7] = target: T1, 5-hydroxytryptamine receptor 2B (Homo sapiens, UniProt P41595); test: Displacement of [3H]LSD from recombinant human 5HT2B stably expressed in HEK cell membranes incubated for 90 mins under dark condition by microbeta scintillation counting analysis
[8] = target: T1, 5-hydroxytryptamine receptor 2B; test: Agonist activity at human 5HT2B receptor expressed in Flp-In-HEK cells co-expressing Gq assessed as stimulation of calcium mobilization measured for 2 mins by fluo-4 calcium dye-based FLIPR assay; type: functional, cell-based
Procedure, shortened: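 HEK293 cells stably expressing 5-HT2B, seeded overnight (16–20 h) on poly-L-Lys in DMEM + 1% dFBS. Fluo-4 Direct dye loaded for 1 h at 37 °C in HBSS/20 mM HEPES/2.5 mM probenecid, pH 7.40. Drug diluted in buffer with 1 mg/mL BSA and 0.1 mg/mL ascorbic acid. Fluorescence read for 2 min; peak fold of basal within the first minute.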

[9] = target: T1, 5-hydroxytryptamine receptor 2B; test: Antagonist activity at human 5HT2B receptor expressed in Flp-In-HEK cells co-expressing Gq assessed as inhibition of 5HT-induced stimulation of calcium mobilization preincubated for 10 mins followed by 5HT addition by fluo-4 calcium dye-based FLIPR assay; type: functional, cell-based
[10] = target: T2, Atypical chemokine receptor 3 (Homo sapiens, UniProt P25106); test: Agonist activity at human ACKR3 expressed in HTLA cells assessed as stimulation of beta-arrestin recruitment at 1 uM incubated for 16 to 20 hrs by bright-glo luminescence assay; type: cell-based
[11] = target: T2, Atypical chemokine receptor 3; test: Agonist activity at human ACKR3 expressed in HTLA cells assessed as stimulation of beta-arrestin recruitment incubated for 16 to 20 hrs by bright-glo luminescence assay; type: cell-based
Procedure, shortened: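 Tango arrestin assay in HTLA cells transfected with receptor DNA overnight in DMEM + 10% FBS, then replated on poly-L-Lys in DMEM + 1% dFBS. Drugs added 6 h later and incubated overnight (16–20 h). Medium removed, Bright-Glo added, luminescence counted.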

[12] = target: G-protein coupled receptor 68 (Mus musculus) (UniProt Q8BFQ3); test: Positive allosteric modulation of mouse GPR68 expressed in HEK293T cells co-expressing Gs assessed as stimulation of proton-mediated cAMP production by measuring allosteric affinity cooperativity in HBSS buffer containing pH 6.8 to 8.2 HEPES/pH 8.3 to 8.6 TAPS measured after 20 to 30 mins in presence of PDE inhibitor Ro 20-1724 by luciferase-glo reporter gene assay; type: functional, cell-based
Procedure, shortened: (§2)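 α, β and KB obtained by fitting proton responses with and without modulator to the standard allosteric operational model. Overall index is log(αβ/KB). Values are mean ± SEM from ≥3 independent assays, each run in triplicate or quadruplicate.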

[13] = target: G-protein coupled receptor 68 (Mus musculus) (UniProt Q8BFQ3); test: Positive allosteric modulation of mouse GPR68 expressed in HEK293T cells co-expressing Gs assessed as stimulation of proton-mediated cAMP production by measuring efficacy cooperativity in HBSS buffer containing pH 6.8 to 8.2 HEPES/pH 8.3 to 8.6 TAPS measured after 20 to 30 mins in presence of PDE inhibitor Ro 20-1724 by luciferase-glo reporter gene assay; type: functional, cell-based; procedure, shortened: as §2
[14] = target: G-protein coupled receptor 68 (Mus musculus) (UniProt Q8BFQ3); test: Positive allosteric modulation of mouse GPR68 expressed in HEK293T cells co-expressing Gs assessed as stimulation of proton-mediated cAMP production by measuring allosteric index in HBSS buffer containing pH 6.8 to 8.2 HEPES/pH 8.3 to 8.6 TAPS measured after 20 to 30 mins in presence of PDE inhibitor Ro 20-1724 by luciferase-glo reporter gene assay; type: functional, cell-based; procedure, shortened: as §2
[15] = target: G-protein coupled receptor 68 (Homo sapiens) (UniProt Q15743); test: Positive allosteric modulation of human GPR68 expressed in HEK293T cells co-expressing Gs assessed as stimulation of proton-mediated cAMP production in HBSS buffer containing pH 6.8 to 8.2 HEPES/pH 8.3 to 8.6 TAPS measured after 20 to 30 mins in presence of PDE inhibitor Ro 20-1724 by luciferase-glo reporter gene assay; type: functional, cell-based; procedure, shortened: as §1
[16] = target: G-prodeshotein coupled receptor 4 (Homo sapiens) (UniProt P46093); test: Positive allosteric modulation of human GPR4 expressed in HEK293T cells co-expressing Gs assessed as stimulation of proton-mediated cAMP production in HBSS buffer containing pH 6.8 to 8.2 HEPES/pH 8.3 to 8.6 TAPS measured after 20 to 30 mins in presence of PDE inhibitor Ro 20-1724 by luciferase-glo reporter gene assay; type: functional, cell-based; procedure, shortened: as §1
[17] = target: G-protein coupled receptor 65 (Homo sapiens) (UniProt Q8IYL9); test: Positive allosteric modulation of human GPR65 expressed in HEK293T cells co-expressing Gs assessed as stimulation of proton-mediated cAMP production in HBSS buffer containing pH 6.8 to 8.2 HEPES/pH 8.3 to 8.6 TAPS measured after 20 to 30 mins in presence of PDE inhibitor Ro 20-1724 by luciferase-glo reporter gene assay; type: functional, cell-based; procedure, shortened: as §1

G-protein coupled receptor 68 (Mus musculus), sequence (Q8BFQ3 whole entry): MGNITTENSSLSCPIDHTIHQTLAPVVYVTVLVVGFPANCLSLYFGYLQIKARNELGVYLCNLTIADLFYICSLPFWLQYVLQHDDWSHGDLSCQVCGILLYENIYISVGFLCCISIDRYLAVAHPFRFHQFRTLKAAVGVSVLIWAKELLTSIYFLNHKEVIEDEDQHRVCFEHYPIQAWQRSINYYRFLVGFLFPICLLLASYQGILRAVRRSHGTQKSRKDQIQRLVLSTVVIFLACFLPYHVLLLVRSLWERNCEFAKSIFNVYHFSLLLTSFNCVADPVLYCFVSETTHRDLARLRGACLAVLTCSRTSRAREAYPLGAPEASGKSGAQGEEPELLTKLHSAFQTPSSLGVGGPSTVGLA
G-protein coupled receptor 68 (Homo sapiens), sequence (Q15743 whole entry): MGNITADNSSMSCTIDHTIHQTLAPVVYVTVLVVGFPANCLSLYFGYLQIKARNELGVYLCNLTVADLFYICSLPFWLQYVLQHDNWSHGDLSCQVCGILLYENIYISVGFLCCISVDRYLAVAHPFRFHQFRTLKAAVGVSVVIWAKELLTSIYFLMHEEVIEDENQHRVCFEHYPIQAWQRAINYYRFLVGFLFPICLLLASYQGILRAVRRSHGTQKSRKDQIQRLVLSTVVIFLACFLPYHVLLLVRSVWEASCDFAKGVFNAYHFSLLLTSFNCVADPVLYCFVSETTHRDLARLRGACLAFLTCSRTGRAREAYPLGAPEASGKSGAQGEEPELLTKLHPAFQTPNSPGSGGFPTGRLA
G-protein coupled receptor 65 (Homo sapiens), sequence (Q8IYL9 whole entry): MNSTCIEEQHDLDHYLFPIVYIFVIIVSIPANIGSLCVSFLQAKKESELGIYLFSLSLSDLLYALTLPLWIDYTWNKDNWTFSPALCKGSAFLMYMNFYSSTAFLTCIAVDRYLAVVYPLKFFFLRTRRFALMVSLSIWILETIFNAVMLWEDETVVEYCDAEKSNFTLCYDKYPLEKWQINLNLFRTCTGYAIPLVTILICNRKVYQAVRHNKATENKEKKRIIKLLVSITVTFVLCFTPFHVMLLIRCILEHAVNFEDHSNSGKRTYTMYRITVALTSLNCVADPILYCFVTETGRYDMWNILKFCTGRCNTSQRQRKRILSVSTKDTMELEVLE
T2 sequence (P25106 whole entry): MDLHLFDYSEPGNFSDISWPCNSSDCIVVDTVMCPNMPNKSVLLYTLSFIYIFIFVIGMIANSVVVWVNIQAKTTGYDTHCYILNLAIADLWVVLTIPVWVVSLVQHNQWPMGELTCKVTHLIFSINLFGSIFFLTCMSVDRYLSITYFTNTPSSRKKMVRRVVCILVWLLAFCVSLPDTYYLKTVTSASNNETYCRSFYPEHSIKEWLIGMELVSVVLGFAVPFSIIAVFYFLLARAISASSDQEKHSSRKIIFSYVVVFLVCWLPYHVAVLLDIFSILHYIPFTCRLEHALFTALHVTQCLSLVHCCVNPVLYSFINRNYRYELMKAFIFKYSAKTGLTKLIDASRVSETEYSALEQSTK
T1 sequence (P41595 whole entry): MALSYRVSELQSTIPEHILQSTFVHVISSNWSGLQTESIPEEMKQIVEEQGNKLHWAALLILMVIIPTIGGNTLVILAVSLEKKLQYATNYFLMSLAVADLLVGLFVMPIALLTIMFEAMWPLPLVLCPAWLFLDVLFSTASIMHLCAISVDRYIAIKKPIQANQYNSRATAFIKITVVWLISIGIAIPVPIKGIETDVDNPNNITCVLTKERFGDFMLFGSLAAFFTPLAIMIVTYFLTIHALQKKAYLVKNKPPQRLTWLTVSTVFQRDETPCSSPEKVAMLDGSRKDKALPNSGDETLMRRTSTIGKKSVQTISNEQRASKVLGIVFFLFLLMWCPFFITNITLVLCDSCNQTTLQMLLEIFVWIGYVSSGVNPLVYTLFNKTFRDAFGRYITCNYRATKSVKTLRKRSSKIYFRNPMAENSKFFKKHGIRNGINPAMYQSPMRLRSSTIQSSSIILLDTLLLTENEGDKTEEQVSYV
G-prodeshotein coupled receptor 4 (Homo sapiens), sequence (P46093 whole entry, looked up): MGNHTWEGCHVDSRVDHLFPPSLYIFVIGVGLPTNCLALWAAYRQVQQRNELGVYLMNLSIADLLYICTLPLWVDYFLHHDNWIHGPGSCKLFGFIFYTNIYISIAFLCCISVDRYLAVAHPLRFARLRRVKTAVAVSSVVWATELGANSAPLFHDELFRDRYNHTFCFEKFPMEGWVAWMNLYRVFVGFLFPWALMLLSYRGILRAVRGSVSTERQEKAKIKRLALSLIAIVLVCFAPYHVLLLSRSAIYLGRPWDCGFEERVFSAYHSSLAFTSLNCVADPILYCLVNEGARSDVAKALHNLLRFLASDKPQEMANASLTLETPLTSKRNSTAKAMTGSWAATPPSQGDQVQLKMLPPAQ

| SMILES | log(activity) [1] | log(activity) [2] | pKb [3] | Activity_index [4] | Activity index [4] | further results |
| --- | --- | --- | --- | --- | --- | --- |
| Nc1cc(-c2ccccc2CO)nc(NCc2ccccc2)n1 | inactive | inactive | inactive | inactive |  |  |
| Cc1ccccc1-c1nc(N)nc(NCc2ccccc2)n1 | inactive | inactive | inactive | inactive |  |  |
| CC(=O)c1ccccc1-c1nc(N)nc(NCc2ccccc2)n1 | inactive | inactive | inactive | inactive |  |  |
| COc1cccc(CO)c1-c1nc(N)nc(NCc2ccccc2)n1 | inactive |  | inactive | inactive |  |  |
| Nc1nc(NCCCc2ccccc2)nc(-c2cc(Cl)ccc2CO)n1 | 1.03 | 0.01 |  |  | 6.38 | Activity [5]: inactive; Activity [6]: inactive; Ki ([7]; read-out: Ki): 295 nM; Ki ([7]; read-out: pKi (converted)): 100 to 316 nM; Activity [8]: inactive; Ki [9]: 212 nM; Activity [10]: Active; EC50 [11]: 690 nM; log(activity) [12]: 0.99; log(activity) [13]: 0.13; Activity index [14]: 5.98 |
| Nc1nc(NCc2ccccc2)nc(-c2cccc(CO)c2)n1 | inactive | inactive | inactive | inactive |  | Activity [15]: inactive; Activity [16]: inactive; Activity [17]: inactive |
| CC(=O)c1cccc(-c2nc(N)nc(NCc3ccccc3)n2)c1 | inactive | inactive | inactive | inactive |  | Activity [15]: inactive; Activity [16]: inactive; Activity [17]: inactive |
| CNCc1ccccc1-c1nc(N)nc(NCc2ccccc2)n1 | inactive | inactive | inactive | inactive |  |  |
| CC(O)c1ccccc1-c1nc(N)nc(NCc2ccccc2)n1 (stereo not given) | inactive | inactive | inactive | inactive |  |  |
| CN(C)c1nc(NCc2ccccc2)nc(-c2ccccc2CO)n1 | inactive | inactive | inactive | inactive |  | Activity [15]: inactive; Activity [16]: inactive; Activity [17]: inactive |
| Nc1nc(NCCc2ccccc2)nc(-c2cc(Cl)ccc2CO)n1 | 1.09 | 0.03 |  |  | 6.26 | Activity [5]: inactive; Activity [6]: inactive; Ki ([7]; read-out: Ki): 209 nM; Ki ([7]; read-out: pKi (converted)): 100 to 316 nM; Activity [8]: inactive; Ki [9]: 678 nM; Activity [10]: Active; EC50 [11]: 1700 nM; log(activity) [12]: 1.06; log(activity) [13]: 0.13; Activity index [14]: 5.92 |
| Nc1nc(NCCCCc2ccccc2)nc(-c2ccccc2CO)n1 | 0.62 | 0.21 |  |  | 6.35 | log(activity) [12]: 0.91; log(activity) [13]: 0.08; Activity index [14]: 5.89 |
| Nc1nc(NCc2ccccc2)nc(-c2ccccc2CO)n1 | 0.6 | 0.36 |  |  | 5.31 | Activity [15]: Dose-dependent effect; log(activity) [12]: 0.8; log(activity) [13]: 0.04; Activity index [14]: 4.97 |
| NCc1ccccc1-c1nc(N)nc(NCc2ccccc2)n1 | 0.86 | 0.3 |  |  | 5.01 |  |
| Nc1nc(NCc2ccccc2)nc(-c2ccccc2)n1 | inactive | inactive | inactive | inactive |  |  |
| Nc1nc(NCCCc2ccccc2)nc(-c2c(F)cccc2CO)n1 | 1.19 | 0.02 |  |  | 5.67 |  |
